IC50, ED50 and Activity data for 36 compounds are collected here from ChEMBL document CHEMBL1141383, “Polycationic sulfonamides for the sequestration of endotoxin” (J Med Chem, 2007).

One assay relates to J774.1. Nature of the assay: Inhibition of LPS-induced nitric oxide production in murine J774.1 cells by automated Griess assay. To be noted: Mus musculus. The assay is classed as functional, cell-based. The method, boiled down:
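Murine macrophage J774A.1 cells were stimulated with 100 ng/mL LPS, and NO was read by automated Griess assay. IC50 is the concentration inhibiting 50% of the response. Run in triplicate with polymyxin B reference and negative and positive controls.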
For orientation: The Griess reaction detects nitrite, a stable product of nitric oxide.

Assay [1] in a line: Binding affinity to lipid A moiety of LPS in gram negative bacteria by fluorescent-based displacement assay. The method, boiled down: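 LPS binding measured by automated rapid-throughput fluorescence displacement of the probe BODIPY-TR cadaverine from LPS. ED50 is the concentration displacing 50% of LPS-bound probe. Run in triplicate, with polymyxin B as reference and negative and positive controls.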

A further assay has as its system HEK293. Nature of the assay: Inhibition of LPS-induced NF-kappaB production in HEK293 cells. Type of assay: functional, cell-based. The note with it: Homo sapiens. The method, boiled down: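 HEK293 cells cotransfected with TLR4, CD14 and MD2 were stimulated with LPS, and induction of NF-κB was quantified. IC50 is the concentration inhibiting 50% of the response. Run in triplicate with polymyxin B reference and negative and positive controls.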

Assay [2] relates to Blood. Kind of assay: Inhibition of LPS-induced TNFalpha release in human whole blood. The assay is classed as functional, tissue-based. The method in brief:
(§1)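 Healthy human whole blood, ex vivo, was stimulated with LPS. TNF-α, IL-1β, IL-6, IL-8, IL-10 and IL-12p70 were quantified concurrently by a multiplexed flow-cytometric bead array. IC50 is the concentration inhibiting 50% of the response. Run in triplicate with polymyxin B reference and negative and positive controls.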

For assay [3], the system named is Blood. Nature of the assay: Inhibition of LPS-induced IL8 release in human whole blood. The assay is classed as functional, tissue-based. The method, boiled down:
as §1

Assay [4] relates to Blood. Kind of assay: Inhibition of LPS-induced IL6 release in human whole blood. Type of assay: functional, tissue-based. The method, boiled down:
as §1

Assay [5] relates to Mus musculus. Kind of assay: Protection against LPS-induced lethality in galactosamine-sensitized CF1 mouse model of septic shock at 8 mg/kg after 24 hrs. The assay is classed as functional, organism-based. Also noted: dose 8 mg/kg. The method, boiled down:
(§2)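 Female outbred CF-1 mice, 9–11 weeks old and 22–28 g, were sensitized with D-galactosamine. Cohorts of five received graded compound doses in saline i.p. in one flank, immediately before an i.p. challenge of 200 ng E. coli 0111:B4 LPS (2× LD100) in the other flank. Lethality was scored at 24 h.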

Assay [6] concerns Mus musculus. Nature of the assay: Protection against LPS-induced lethality in galactosamine-sensitized CF1 mouse model of septic shock at >2 mg/kg after 24 hrs. Type of assay: functional, organism-based. The method, boiled down: as §2

Consider `CCCCCCCCCCCCCCCCCCS(=O)(=O)NCCCNCCCNCCCCNCCCN`, for which the figures for the IC50 in the assay with J774.1 and in the assay with HEK293 were 0.23 µM and 1.06 µM, respectively. Also, the ED50 in assay [1] worked out at 4.45 µM.
`CCCCCCCCCCCCS(=O)(=O)NCCNCCCNCCN` displayed an ED50 in assay [1] of 4.77 µM. The compound also had an IC50 in the assay on HEK293 of 0.686 µM.
Take `CCCCCCCCS(=O)(=O)NCCCNCCCNCCCCNCCCN`: the 50% inhibitory concentration (IC50) in the assay with J774.1 came to 6.47 µM; with HEK293, 0.816 µM. This compound returned an ED50 in assay [1] of 2.84 µM.
As to `CCCCCCCCS(=O)(=O)NCCCN(CCCNCCCCNCCCN)CCCNS(=O)(=O)CCCCCCCC`, the values for the IC50 with J774.1 and in the assay on HEK293 were 1.82 µM and 0.669 µM, respectively. The compound further displayed an ED50 in assay [1] of 2.17 µM.
`CCCCCCCCCCCCS(=O)(=O)NCCCNC/C=C/CNCCCN`: the ED50 in assay [1] worked out at 3.83 µM. Besides, the IC50 in the assay on HEK293 was 0.522 µM.
`CCCCCCCCCCCCCCCCCCS(=O)(=O)NCCCN(CCCNCCCCNCCCN)CCCNS(=O)(=O)CCCCCCCCCCCCCCCCCC` gave an ED50 in assay [1] of 28.3 µM. For the same compound, the midpoint of inhibition with HEK293, the IC50, lay at 64 µM.
The corresponding values for `CCCCCCCCS(=O)(=O)NCCCNC/C=C/CNCCCN` are 12.4 µM and 12.7 µM.
The corresponding values for `CCCCCCCCCCCCS(=O)(=O)NCCCNCCCNCCCN` are 4.27 µM and 0.363 µM.
Take `CCCCCCCC(=O)NCCCN(CCCNCCCCNCCCN)CCCNC(=O)CCCCCCC`: the IC50 in the assay with J774.1 came out at 9.02 µM; with HEK293, 9.76 µM. Besides, the ED50 in assay [1] is 1 µM.
The corresponding values for `CCCCCCCCS(=O)(=O)NCCCNCCCNCCCCNCCCNCCCNS(=O)(=O)CCCCCCCC` are 0.577 µM, 0.607 µM and 2.6 µM.
In assay [1], `CCCCCCCCCCCCCCCCS(=O)(=O)NCCCN(CCCN)CCCN` displayed an ED50 of 12.3 µM. The compound further registered an IC50 in the assay on HEK293 of 9.19 µM.
Consider `CCCCCCCCCCCCCCCCS(=O)(=O)N(CCCN)CCCCNCCCN`, for which the concentration for half-maximal inhibition (IC50) stood at 13.7 µM with J774.1 and 2.68 µM with HEK293. In addition, the ED50 in assay [1] is 45.6 µM.
Consider `CCCCCCCCCCCCS(=O)(=O)NCCCN(CCCNCCCCNCCCN)CCCNS(=O)(=O)CCCCCCCCCCCC`, for which the values for the concentration for half-maximal inhibition (IC50) with J774.1 and with HEK293 were 2.27 µM and 13.2 µM, respectively. In assay [1], this compound had an ED50 of 3.98 µM.
With `CCCCCCCCCCS(=O)(=O)NCCCN(CCCNCCCNCCCCNCCCN)CCCNS(=O)(=O)CCCCCCCCCC`, the IC50 in the assay on J774.1 turned out to be 0.43 µM; in the assay on HEK293, 2.2 µM. Further, in assay [1], the ED50 was 1.16 µM.
For `CCCCCCCCCCCCCCCCS(=O)(=O)NCCCOCCCCOCCCN`, the 50% inhibitory concentration (IC50) in the assay on J774.1 came out at 30.9 µM; with HEK293, 22.4 µM. The ED50 in assay [1] is greater than 5000 µM.
For the compound `CCCCCCCCCCCCS(=O)(=O)NCCCNCCCCNCCCN`, the IC50 in the assay on J774.1 worked out at 1.34 µM; in the assay with HEK293, 0.41 µM. In addition, the ED50 in assay [1] turned out to be 2.69 µM.
Take `CCCCCCCCS(=O)(=O)NCCCNCCCNCCCN`: the ED50 in assay [1] was determined as 6.7 µM. This compound also showed a 50% inhibitory concentration (IC50) in the assay with HEK293 of 5.56 µM.
Turning to `CCCCCCCCCCS(=O)(=O)NCCCNCCCNCCCCNCCCN`, the concentration for half-maximal inhibition (IC50) in the assay with Blood [2] is 32.9 µM; with J774.1 it was 1.09 µM; in the assay on Blood [3], 22.4 µM; in the assay with HEK293, 0.278 µM; in the assay on Blood [4] it was 29.4 µM. The compound further had an ED50 in assay [1] of 2.89 µM.
Regarding `CCCCCCCCS(=O)(=O)NCCCNCCCCNCCCN`, the IC50 with J774.1 came out at 1.44 µM; in the assay on HEK293, 33.3 µM. The ED50 in assay [1] came out at 6.64 µM.
Take `CCCCCCCCCCCCCCCCS(=O)(=O)NCCCNCCCCNCCCN`: the IC50 in the assay with Blood [2] was 22.1 µM; in the assay on J774.1, 0.45 µM; in the assay with Blood [3] it was 15.2 µM; with HEK293, 0.28 µM; in the assay with Blood [4] it was 8.17 µM. Moreover, in assay [1], the ED50 turned out to be 3.87 µM. Besides, in the assay with Mus musculus [5], the Activity entry was “Dose-dependent effect”.
Turning to `CCCCCCCCCCCCS(=O)(=O)NCCCNCCCNCCCCNCCCNCCCNS(=O)(=O)CCCCCCCCCCCC`, the IC50 came to 5 µM in the assay with J774.1 and 10.3 µM with HEK293. Besides, the ED50 in assay [1] was found to be 55.2 µM.
Consider `CCCCCCCCS(=O)(=O)NCCCN(CCCNCCCNCCCCNCCCN)CCCNS(=O)(=O)CCCCCCCC`, for which the IC50 is 11 µM in the assay with Blood [2]; 0.32 µM with J774.1; 12.5 µM in the assay with Blood [3]; 0.3 µM with HEK293; 7.77 µM in the assay with Blood [4]. Besides, the ED50 in assay [1] stood at 2.62 µM. Moreover, in the assay with Mus musculus [6], the Activity result was “Toxic”.
`CCCCCCCCCCCCCCCCS(=O)(=O)NCCCNCCCNCCCCNCCCNCCCNS(=O)(=O)CCCCCCCCCCCCCCCC`: the 50% inhibitory concentration (IC50) in the assay with J774.1 was 6.3 µM; in the assay on HEK293, 11.7 µM. In assay [1], the ED50 was determined as 133 µM.
For `CCCCCCCCCCS(=O)(=O)NCCCN(CCCNCCCCNCCCN)CCCNS(=O)(=O)CCCCCCCCCC`, the IC50 in the assay with J774.1 is 1.1 µM; in the assay on HEK293, 5.17 µM. Also, the ED50 in assay [1] stood at 2.4 µM.
The corresponding values for `CCCCCCCCCCCCCCCCS(=O)(=O)NCCCN(CCCNCCCNCCCCNCCCN)CCCNS(=O)(=O)CCCCCCCCCCCCCCCC` are 5.2 µM, 2.68 µM and 9.31 µM.
Turning to `CCCCCCCCCCCCCCCCS(=O)(=O)NCCCN(CCCNCCCCNCCCN)CCCNS(=O)(=O)CCCCCCCCCCCCCCCC`, the results for the 50% inhibitory concentration (IC50) in the assay with J774.1 and with HEK293 were 15.1 µM and 4.85 µM, respectively. For the same compound, the ED50 in assay [1] came to 26.4 µM.
Regarding `CCCCCCCC(=O)NCCCN(CCCNCCCNCCCCNCCCN)CCCNC(=O)CCCCCCC`, the IC50 was 2.48 µM in the assay with J774.1 and 3.17 µM with HEK293. This compound also returned an ED50 in assay [1] of 1.32 µM.
Take `CCCCCCCCCCCCCCCCCCS(=O)(=O)NCCCNCCCNCCCCNCCCNCCCNS(=O)(=O)CCCCCCCCCCCCCCCCCC`: the half-inhibitory concentration (IC50) in the assay with J774.1 is 4.22 µM; in the assay on HEK293 it was 6.49 µM. Also, the ED50 in assay [1] is 5000 µM.
Consider `CCCCCCCCCCCCCCCCS(=O)(=O)NCCCNCCCNCCCCNCCCN`, for which the IC50 was found to be 14.2 µM in the assay on Blood [2]; 0.12 µM in the assay on J774.1; 4.2 µM in assay [1]; 15.1 µM with Blood [3]; 0.2 µM in the assay on HEK293; 5.92 µM in the assay with Blood [4]. Also, in assay [1], the ED50 is 4.71 µM. Besides, the Activity entry in the assay with Mus musculus [5] is “Dose-dependent effect”.
Consider `CCCCCCCCCCS(=O)(=O)NCCCNCCCNCCCCNCCCNCCCNS(=O)(=O)CCCCCCCCCC`, for which the IC50 in the assay with J774.1 came out at 0.692 µM; in the assay with HEK293, 4.2 µM. In assay [1], this compound returned an ED50 of 13.5 µM.
The corresponding values for `CCCCCCCCCCCCS(=O)(=O)NCCCN(CCCNCCCNCCCCNCCCN)CCCNS(=O)(=O)CCCCCCCCCCCC` are 0.51 µM, 16.4 µM and 6.82 µM.
Take `CCCCCCCCCCS(=O)(=O)NCCCNCCCCNCCCN`: the results for the IC50 with J774.1 and in the assay on HEK293 were 4.42 µM and 0.5 µM, respectively. This compound also yielded an ED50 in assay [1] of 3.7 µM.
For the compound `CCCCCCCCCCCCS(=O)(=O)NCCCNCCCNCCCCNCCCN`, the half-inhibitory concentration (IC50) in the assay on Blood [2] is 30.1 µM; in the assay on J774.1 it was 0.39 µM; in the assay with Blood [3], 15.3 µM; in the assay on HEK293, 0.19 µM; with Blood [4], 12.1 µM. In assay [1], the ED50 turned out to be 2.92 µM.
In the case of `CCCCCCCCCCCCCCCCCCS(=O)(=O)NCCCNCCCCNCCCN`, the half-inhibitory concentration (IC50) with Blood [2] was 18 µM; in the assay on J774.1, 0.48 µM; in the assay on Blood [3], 15.4 µM; with HEK293 it was 0.36 µM; in the assay with Blood [4], 8.8 µM. For the same compound, the ED50 in assay [1] was 6.01 µM.
Turning to `CCCCCCCCS(=O)(=O)NCCNCCCNCCN`, the ED50 in assay [1] stood at 10.6 µM. This compound displayed an IC50 in the assay on HEK293 of 13.8 µM.
Turning to `CCCCCCCCCCCCCCCCS(=O)(=O)NCCN(CCN)CCN`, in assay [1], the ED50 was found to be 3.54 µM. In the assay with HEK293, this compound had a 50% inhibitory concentration (IC50) of 0.379 µM.

Broadly, the IC50 is the concentration at which inhibition is half-maximal. A high value points to weaker potency in that assay.
